Each block holds one molecule with its values, some of them ahead of it. Active and inactive are the calls of the source. No cut-off for these calls is given here.
Assays:
HeLa [1] = test: Antimitotic activity in human HeLa cells assessed as formation of monopolar spindles at 2 uM after 24 hrs using DAPI staining by fluorescent microscopic analysis; type: functional, cell-based
Summary of the method: (§1)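 HeLa given the stated inhibitor concentration for 24 h on glass chamber slides (DMSO final 0.4% v/v), then fixed in paraformaldehyde and cold methanol. Microtubules stained with anti-α-tubulin DM1A, mitotic chromosomes stained with anti-phospho-H3 Ser10, DNA stained with DAPI. Monopolar spindle phenotype in mitotically arrested cells scored by fluorescence microscopy.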

HeLa [2] = test: Antimitotic activity in human HeLa cells assessed as formation of monopolar spindles at 0.25 uM after 24 hrs using DAPI staining by fluorescent microscopic analysis; type: functional, cell-based; summary of the method: as §1
[3] = biological target: T1, Kinesin-like protein KIF11 (Homo sapiens) (UniProt P52732); test: Inhibition of C-terminally His6-tagged microtubule-activated KSP motor domain ATPase activity assessed as ATP hydrolysis by Lineweaver-Burk plot analysis
T1 sequence (whole entry): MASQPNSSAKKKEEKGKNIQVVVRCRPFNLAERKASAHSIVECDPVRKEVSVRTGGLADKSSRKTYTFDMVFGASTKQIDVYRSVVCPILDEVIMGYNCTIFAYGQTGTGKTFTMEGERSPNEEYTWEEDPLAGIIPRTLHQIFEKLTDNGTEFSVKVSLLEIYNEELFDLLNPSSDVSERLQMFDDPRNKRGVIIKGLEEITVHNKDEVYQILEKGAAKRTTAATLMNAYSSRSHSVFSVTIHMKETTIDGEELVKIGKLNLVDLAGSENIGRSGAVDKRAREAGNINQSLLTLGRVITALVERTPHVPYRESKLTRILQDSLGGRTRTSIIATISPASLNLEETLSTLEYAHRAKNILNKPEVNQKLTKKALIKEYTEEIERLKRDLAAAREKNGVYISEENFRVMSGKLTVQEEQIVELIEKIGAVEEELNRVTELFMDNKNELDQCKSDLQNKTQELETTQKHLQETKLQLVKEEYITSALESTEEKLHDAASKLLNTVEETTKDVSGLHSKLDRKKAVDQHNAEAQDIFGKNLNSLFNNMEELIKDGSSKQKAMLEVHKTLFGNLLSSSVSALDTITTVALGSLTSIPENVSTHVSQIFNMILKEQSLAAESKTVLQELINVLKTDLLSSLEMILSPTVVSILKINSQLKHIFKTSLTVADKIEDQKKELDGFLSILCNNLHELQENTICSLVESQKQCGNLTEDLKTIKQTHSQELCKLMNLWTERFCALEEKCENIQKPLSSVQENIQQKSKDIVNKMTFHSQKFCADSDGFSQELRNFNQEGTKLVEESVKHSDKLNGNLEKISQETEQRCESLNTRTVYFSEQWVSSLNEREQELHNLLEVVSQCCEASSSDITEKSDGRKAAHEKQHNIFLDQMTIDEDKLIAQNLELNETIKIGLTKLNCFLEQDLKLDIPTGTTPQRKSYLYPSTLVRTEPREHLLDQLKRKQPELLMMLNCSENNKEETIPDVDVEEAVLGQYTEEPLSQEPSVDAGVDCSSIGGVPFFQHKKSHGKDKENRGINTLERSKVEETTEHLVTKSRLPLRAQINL
Summary of the method: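 Steady-state coupled assay with 80 nM bacterially expressed KSP motor domain and 400 nM taxol-stabilized microtubules. Buffer: 50 mM PIPES pH 6.9, 2.5 mM KCl, 1 mM MgCl₂, PEP, NADH, DTT, 8 μM taxol, pyruvate kinase/lactate dehydrogenase. ATP varied, with or without inhibitor; A340 read every 5 s. Rates from linear least-squares fits, fitted to Michaelis–Menten and shown as Lineweaver–Burk plots.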

HeLa [4] = test: Antimitotic activity in human HeLa cells assessed as formation of monopolar spindles at 4 uM after 24 hrs using DAPI staining by fluorescent microscopic analysis; type: functional, cell-based; summary of the method: as §1

Compound: O=C1CCc2c(ccc3c2[nH]c2cc(C(F)(F)F)ccc23)N1
Activity (HeLa [1]): Active

inhibition [3]: Active
Compound: O=C1CCc2cc3c(cc2N1)[nH]c1cc(C(F)(F)F)ccc13
Activity (HeLa [2]): Active

Compound: NC(=O)Nc1ccc2c(c1)[nH]c1cc(C(F)(F)F)ccc12
Activity (HeLa [4]): Active

Source: ChEMBL document CHEMBL1800062, “Structure-activity relationships of carboline and carbazole derivatives as a novel class of ATP-competitive kinesin spindle protein inhibitors” (J Med Chem, 2011)
